# Data as given in ChEMBL document CHEMBL4673285, “Design, Synthesis, and Biological Evaluation of Linear Aliphatic Amine-Linked Triaryl Derivatives as Potent Small-Molecule Inhibitors of the Programmed Cell Death-1/Programmed Cell Death-Ligand 1 Interaction with Promising Antitumor Effects In Vivo” (J Med Chem, 2020).
# Activity calls are given as the source filed them. No cut-off for these calls is given here.
# Legend:
# [1] = Dose normalized AUClast in male Sprague-Dawley rat at 4 mg/kg, iv measured up to 24 hrs by LC-MS/MS analysis; assay type: ADME, organism-based; settings: in vivo
# Summary of the method: (§1)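 Male Sprague Dawley rats (n = 6, 6−8 weeks, 200−300 g), single 4 mg/kg iv dose in 25% MPD/10% RH40/65% water, freshly prepared. About 0.2 mL blood drawn at 0.08, 0.25, 0.5, 1, 2, 4, 8, 24 h into EDTA-K2, centrifuged 4000g 5 min at 4 °C; plasma assayed by LC−MS/MS; noncompartmental parameters reported as mean ± SD.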
# [2] = Half-life in male Sprague-Dawley rat at 4 mg/kg, iv measured up to 24 hrs by LC-MS/MS analysis; assay type: ADME, organism-based; settings: in vivo; summary of the method: as §1
# [3] = AUClast in male Sprague-Dawley rat at 4 mg/kg, iv measured up to 24 hrs by LC-MS/MS analysis; assay type: ADME, organism-based; parameters: route intravenous, dose 4 mg/kg, time <=24; settings: in vivo; summary of the method: as §1
# [4] = Acute toxicity in C57BL/6J mouse xenografted with MC38 cells assessed as mortality at 15 mg/kg, ip QD for 3 week; assay type: organism-based; settings: in vivo, 504 h, time 3 weeks
# [5] = target: T1, Programmed cell death 1 ligand 1 (Homo sapiens, UniProt Q9NZQ7); test: Binding affinity to biotinylated human AVI-PD-L1 assessed as association constant by biolayer interferometry
# T1 sequence (Q9NZQ7 whole entry): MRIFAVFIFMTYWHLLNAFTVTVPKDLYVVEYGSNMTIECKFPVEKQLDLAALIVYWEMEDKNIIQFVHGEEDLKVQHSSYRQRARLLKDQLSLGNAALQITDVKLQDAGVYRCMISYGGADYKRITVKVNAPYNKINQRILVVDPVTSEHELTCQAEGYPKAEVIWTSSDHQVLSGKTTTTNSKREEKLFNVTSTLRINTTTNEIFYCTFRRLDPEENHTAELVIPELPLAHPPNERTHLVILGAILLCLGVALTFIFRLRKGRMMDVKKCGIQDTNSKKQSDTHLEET
# Summary of the method: (§2)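 Biotinylated human PD-L1/AVI at 10 μg/mL loaded on streptavidin biosensors for 300 s, then baselined. Association with compound at 20 to 0.3125 nM plus 0 nM for 180 s, then dissociation in buffer for 300 s. Data globally fitted to a 1:1 model to give ka and kdis; apparent affinity taken as their ratio.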
# RAW264.7 [6] = test: Cytotoxicity against mouse RAW264.7 cells assessed as reduction in cell viability at 3.125 to 100 uM incubated for 24 hrs by Cell-titer glo Luminescent assay; assay type: cell-based; settings: raw264.7, 24 h, dose 3.125-100 µM
# Summary of the method: (§3)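 Cells (Raji, RAW 264.7 or donor PBMCs) plated at 1 × 10⁴ per well in medium with 10% FBS. Treated for 24 h at 37 °C, 5% CO₂ with 100, 50, 25, 12.5, 6.25 or 3.125 μM compound, or buffer containing 0.2% DMSO. Viability read by CellTiter-Glo luminescence; killing rate = (1 − RLU compound/RLU control) × 100%; triplicate, mean ± SEM.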
# [7] = AUC (0 to infinity) in male Sprague-Dawley rat plasma at 4 mg/kg, iv measured up to 24 hrs by LC-MS/MS analysis; assay type: ADME, organism-based; parameters: route intravenous, dose 4 mg/kg, time <=24; summary of the method: as §1
# [8] = target: T1, Programmed cell death 1 ligand 1; test: Binding affinity to biotinylated human AVI-PD-L1 by biolayer interferometry; summary of the method: as §2
# [9] = AUC (extrapolated) in male Sprague-Dawley rat at 4 mg/kg, iv measured up to 24 hrs by LC-MS/MS analysis; assay type: ADME, organism-based; settings: in vivo; summary of the method: as §1
# [10] = Cytotoxicity against human PBMC cells assessed as reduction in cell viability at 6.3 uM incubated for 24 hrs by Cell-titer glo Luminescent assay; assay type: cell-based; summary of the method: as §3
# [11] = target: T1, Programmed cell death 1 ligand 1; test: Inhibition of human PD-L1 cocultured in PBMC cells assessed as inhibition of PD1/PDL1 interaction mediated increase in IFN-gamma secretion at 0.1 uM incubated for 72 hrs by ELISA relative to control; assay type: cell-based
# Summary of the method: (§4)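 Healthy-donor PBMCs, 1 × 10⁵ per well in RPMI 1640 with 10% FBS, stimulated with anti-CD3/anti-CD28 (1:1, 0.8 μg/mL final) plus PD-L1/Fc at 10 μg/mL final. Compound added at 0.1 or 1 μM final and cocultured 72 h at 37 °C, 5% CO₂. Supernatant IFN-γ measured by ELISA; quadruplicate, mean ± SEM.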
# [12] = MRT (0 to infinity) in male Sprague-Dawley rat at 4 mg/kg, iv measured up to 24 hrs by LC-MS/MS analysis; assay type: ADME, organism-based; settings: in vivo; summary of the method: as §1
# [13] = Cytotoxicity against human PBMC cells assessed as reduction in cell viability up to 100 uM incubated for 24 hrs by Cell-titer glo Luminescent assay; assay type: cell-based; summary of the method: as §3
# [14] = Clearance in male Sprague-Dawley rat at 4 mg/kg, iv measured up to 24 hrs by LC-MS/MS analysis; assay type: ADME, organism-based; settings: in vivo; summary of the method: as §1
# Raji [15] = test: Cytotoxicity against human Raji cells assessed as reduction in cell viability at 3.125 uM incubated for 24 hrs by Cell-titer glo Luminescent assay; assay type: cell-based; summary of the method: as §3
# [16] = Volume of distribution at steady state in male Sprague-Dawley rat at 4 mg/kg, iv measured up to 24 hrs by LC-MS/MS analysis; assay type: ADME, organism-based; settings: in vivo, read-out: Vdss; summary of the method: as §1
# [17] = target: T1, Programmed cell death 1 ligand 1; test: Binding affinity to human PD-L1 expressed in CHOK1 cells assessed as inhibition of PD1/PDL1 protein-protein interaction at 500 nM incubated for 30 mins by flow cytometry analysis; assay type: cell-based; settings: CHO-K1
# Summary of the method: (§5)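 CHO-K1-hPD-L1 cells, 5 × 10⁵ per tube in PBS with 2% FBS, incubated with hPD-1/Fc (10 μg/mL final) at 4 °C for 30 min. Compound added at 500 nM final and incubated a further 30 min at 4 °C, then stained with APC anti-human IgG Fc. Percentage of hPD-1-bound cells read by flow cytometry. Blocking efficacy calculated against a no-inhibitor positive control and parental CHO-K1 negative control.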
# [18] = Acute toxicity in C57BL/6J mouse xenografted with MC38 cells assessed as change in body weight at 15 mg/kg, ip QD for 3 week; assay type: organism-based; settings: in vivo, 504 h, time 3 weeks
# Summary of the method: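 Female PD-1-humanized C57BL/6J-Pdcd1^{em1(hPDCD1)/Smoc} mice, six weeks old, were acclimated 1 week. They were given 1 × 10⁶ MC38 cells (mouse PD-L1 knockout, human PD-L1 knock-in) s.c. near the hind-leg groin. Mice were randomised at 50−150 mm³ tumour volume (6 per group) and dosed 15 mg/kg ip once daily for 3 weeks. Vehicle was 0.8% DMSO/7.5% RH40 in saline. Body weight was measured twice weekly.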
# MC-38 = test: Antitumor activity against mouse MC38 cells xenografted in PD-L1 knockout/PD1 knock-in C57BL/6J mouse assessed as tumor growth inhibition at 15 mg/kg, ip QD for 3 weeks measured after day 21; assay type: functional; parameters: scale not given: the % may be the effect or the level left
# [19] = target: T1, Programmed cell death 1 ligand 1; test: Binding affinity to biotinylated human AVI-PD-L1 assessed as dissociation rate constant by biolayer interferometry
# [20] = Initial plasma concentration in male Sprague-Dawley rat plasma at 4 mg/kg, iv measured up to 24 hrs by LC-MS/MS analysis; assay type: ADME, organism-based; summary of the method: as §1
# [21] = Plasma concentration in male Sprague-Dawley rat at 15 mg/kg, po measured up to 24 hrs by LC-MS/MS analysis; assay type: ADME, organism-based
# Summary of the method: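 Male Sprague Dawley rats (n = 6, 6−8 weeks, 200−300 g) given a single 15 mg/kg oral dose in 25% MPD/10% RH40/65% water. Blood sampled at 0.25, 0.5, 1, 2, 4, 8, 24 h into EDTA-K2 and spun to plasma; LC−MS/MS analysis, quantifiable limit 0.5 ng/mL.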
# [22] = target: T1, Programmed cell death 1 ligand 1; test: Binding affinity to human PD-L1 expressed in CHOK1 cells assessed as inhibition of PD1/PDL1 protein-protein interaction at 500 nM incubated for 30 mins by flow cytometry analysis relative to control; assay type: cell-based; settings: CHO-K1; summary of the method: as §5
# [23] = target: T1, Programmed cell death 1 ligand 1; test: Inhibition of human PD-L1 cocultured in PBMC cells assessed as inhibition of PD1/PDL1 interaction mediated increase in IFN-gamma secretion at 1 uM incubated for 72 hrs by ELISA relative to control; assay type: cell-based; summary of the method: as §4
# [24] = Acute toxicity in C57BL/6J mouse xenografted with MC38 cells assessed as behavior changes at 15 mg/kg, ip QD for 3 week; assay type: organism-based; settings: in vivo, 504 h, time 3 weeks
# [25] = Cytotoxicity against human PBMC cells assessed as reduction in cell viability at 100 uM incubated for 24 hrs by Cell-titer glo Luminescent assay relative to control; assay type: cell-based; summary of the method: as §3
# Raji [26] = test: Cytotoxicity against human Raji cells assessed as reduction in cell viability incubated for 24 hrs by Cell-titer glo Luminescent assay; assay type: cell-based; summary of the method: as §3
# RAW264.7 [27] = test: Cytotoxicity against mouse RAW264.7 cells assessed as reduction in cell viability incubated for 24 hrs by Cell-titer glo Luminescent assay; assay type: cell-based; settings: RAW264.7, 24 h; summary of the method: as §3
# [28] = Cytotoxicity against human PBMC cells assessed as reduction in cell viability incubated for 24 hrs by Cell-titer glo Luminescent assay; assay type: cell-based; settings: dose 3.125-100 µM; summary of the method: as §3
smiles,measurement,setting,value
Cc1cc(CN[C@H](CO)C(=O)O)c(OCc2cncc(C#N)c2)cc1NCc1cccc(-c2ccccc2)c1C,AUClast/dose,[1],226 ng·kg·h/mL/mg
same,half-life,[2],82.8 min
same,AUC(0-t) at 24 h,[3],905 ng·h/mL
same,Activity,[4],Non-Toxic
same,association rate constant (kon),[5],2.17 10^6/M/s
same,Activity,RAW264.7 [6],Non-Toxic
same,AUC(0-inf),[7],908 ng·h/mL
same,Dissociation constant (KD),[8],1.62 10^-11M
same,%AUCextra,[9],0.283%
same,Activity,[10],Non-Toxic
same,inhibition,[11],72.9%
same,MRT inf,[12],29.2 min
same,Activity,[13],Non-Toxic
same,clearance,[14],74.5 mL/min/kg
same,Activity,Raji [15],Non-Toxic
same,Vd,[16],2.17 L/kg
same,Activity,[17],Active
same,Activity,[18],Non-Toxic
same,Activity,MC-38,61.7%
same,koff,[19],3.53 10^-5/s
same,C0 at 24 h,[20],4370 ng/mL
same,concentration at 24 h,[21],0.5 ng/mL
same,Efficacy,[22],97.5%
same,inhibition,[23],56.8%
same,Activity,[24],Non-Toxic
COc1nc(NCc2cccc(-c3ccccc3)c2C)ccc1CNCCNC(C)=O,Activity,[25],100%
same,EC50,Raji [26],13.8 µM
same,EC50,RAW264.7 [27],6.97 µM
same,Activity,[10],Non-Toxic
same,Activity,[28],Toxic
